# Screening results deposited in PubChem BioAssay by several laboratories.
# An excerpt weighted towards active compounds, which were near 6.4% of everything screened.
# Jurkat viability: reduces viability or proliferation of Jurkat cells; AID 463; 56,000 tested, 1.2% active; Jurkat E6.1 viability, ATP luminescence, 48 h; inhibition, % at 4 µM;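 active means inhibition above the mean inhibition of all tested compounds plus 3 SD, cut at about 28% in these data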
# H69AR inhibit: growth inhibitors of human H69AR lung tumor cells. 85,000 tested, 6% active. H69AR lung tumor viability, ATP luminescence, 72 h; active compounds read low. AID 598. viability, % at 10 µM;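 active means viability at or below 40%; inactive means viability above 40%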;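 further: multidrug resistant small cell line overexpressing MRP-1 efflux transporter; 100% = mean luminescence of untreated control wells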
# HUVEC inhibit: inhibitors of human endothelial cell proliferation | viability, % at 10 µM (by protocol) | AID 648 | HUVEC proliferation, CellTiter-Glo luminescence, 72 h; active compounds read low | 86,000 tested, 1.1% active;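 active means viability at or below 30%; inactive means viability above 30%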;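 further: 100% = median luminescence of DMSO-only cell control wells on each plate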
# tolC growth inh: E. coli tolC mutant growth inhibition. AID 573. E. coli BW25113 tolC mutant growth, OD615. growth inhibition, % at 10 µM (by protocol). 65,000 tested, 2.2% active;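 active means growth inhibition at or above a cutoff equal to the mean over every tested compound plus 3 SD, cut at about 60% in these data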;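 further: growth measured after 20 h incubation at 37 °C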
#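 Test system: tolC-deleted E. coli BW25113 | Medium: LB with kanamycin 50 µg/mL | Compound dosing: Single concentration, 10 µM final per compound | Schedule: 37 °C, 20 h exposure | Measured by: OD at 615 nm | Evaluation: Percent growth inhibition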
# Ecoli WT expand: E. coli BW25113 growth inhibition, expanded screen. OD600 absorbance. growth inhibition, % at 100 µM. 98,000 tested, 0.15% active. AID 710;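 active means growth inhibition above about 50% at one test dose, limit read from the data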;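 further: growth measured after 20 h incubation at 37 °C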
# Lung fibro prol: blocks proliferation of human lung fibroblasts | viability, % at 10 µM | LL 47 human lung fibroblast viability, ATP luminescence; active compounds read low | 85,000 tested, 1.1% active | AID 719;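 active means viability at or below 50% in the single dose screen; inactive means viability above 50%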;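 further: compound exposure lasted 72 h before the ATP readout; 100% = median luminescence of untreated cell-only wells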
#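 Benchmarks: Cell-only wells, no compound | Test system: LL 47 human lung fibroblasts, passage 12 or lower | Input: 1,150 cells/well | Measured by: CellTiter-Glo luminescence measuring cellular ATP | Medium: IMEM, 15% FBS supplement | Schedule: Overnight attachment after seeding, then 72 h compound exposure at 37 °C | Doses: Compound addition at 0.1% DMSO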
# Active calls of the source: *; x = no result given.
SMILES,Jurkat viability,H69AR inhibit,HUVEC inhibit,tolC growth inh,Ecoli WT expand,Lung fibro prol
COc1ccc(Nc2nc(C)cc(C)c2C#N)cc1OC,-6,89,104,-8,-11,102
Cc1ccc(OC(F)F)c(NC(=O)Nc2cccc(C(F)(F)F)c2)c1,x,2.4*,43,x,2,35*
COc1ccc(N2C(=O)c3ccc(C(=O)OC(C)C)cc3C2=O)cc1,x,90,87,x,x,96
O=C1CC(c2ccco2)CC(O)=C1C=Nc1cc(Cl)ccc1O (configuration not stated),x,5.3*,77,-6,1,99
CCc1ccc(NCc2cc3c(C)nn(-c4ccccc4)c3[nH]c2=O)cc1,x,98,63,x,-18,84
CCOC(=O)c1cc(C#N)c(SCC(=O)c2cc(C#N)c(SC)nc2C)nc1C,3,12*,63,6,x,x
CCCC(=O)C1=C(c2ccccc2)C(C#N)(C#N)C(C#N)=C1N,-6,89,93,8,0,105
O=C(CSc1nnc(-c2ccccc2O)o1)Oc1ccc(OCc2ccccc2)cc1,-1,27*,50,2,-16,70
COc1ccc(C/C(O)=C(\C#N)c2nc3ccccc3s2)cc1,x,67,81,74*,-7,87
O=C(Nc1ccc2nn(-c3ccccc3)nc2c1)c1ccc(Br)o1,-5,30*,57,-7,-7,74
O=C(CSc1nnc(Cc2cccs2)n1-c1ccccc1)NCc1ccc2c(c1)OCO2,-6,97,103,21,-7,x
Oc1ccc(CN2CCCc3ccccc32)c2cccnc12,24,34*,86,-6,15,59
COc1ccc(-n2c(=S)[nH]c3cc(C(=O)NCc4ccco4)ccc3c2=O)cc1OC,-2,81,102,-6,-17,97
COc1ccc(CNc2ccc3c(c2)ncn3-c2ccccc2OC)cc1,x,93,95,x,-10,98
Cc1ccc([N+](=O)[O-])cc1NC(=O)c1ccc(-c2ccccc2)cc1,x,x,x,x,-5,x
CCC1CCCCN1S(=O)(=O)c1ccc(C(=O)Nc2nnc(-c3ccccc3Cl)o2)cc1 (configuration not stated),1,20*,57,100*,-2,64
c1ccc(Cc2nnc(-c3ccccc3)o2)cc1,-4,92,32,1,6,9.6*
CN(Cc1ccccc1)C(=O)CC(c1ccccc1)c1cc(Cl)ccc1O (configuration not stated),x,x,x,x,-3,x
Cc1ccc2c(CC(=O)NCc3ccco3)coc2c1C,69*,27*,53,14,1,55
COc1cccc(-c2nnc(NC(=O)c3ccccc3Br)o2)c1,-2,34*,78,72*,x,93
O=C(Nc1ccc(Cl)cc1C(=O)NCCN1CCOCC1)c1ccc(Cl)cc1Cl,x,38*,77,x,6,92
CC(C)CC(NC(=O)C1CCC(C)CC1)C(=O)Nc1ccc2c(c1)OCCO2 (configuration not stated),x,90,104,x,2,94
COc1cc2c(cc1OC)CN(C(C)C(=O)N1CCc3ccccc31)CC2 (configuration not stated),x,18*,77,x,3,86
CCOc1ccc(Cl)cc1S(=O)(=O)n1cnc2ccccc21,51*,20*,59,0,1,62
O=C(CSc1ncnc2c1nnn2-c1ccc(F)cc1)N1CCN(c2ccccc2)CC1,x,27*,89,11,x,98
SMILES,Jurkat viability,H69AR inhibit,HUVEC inhibit,tolC growth inh,Ecoli WT expand,Lung fibro prol
N#C/C(=C(/O)CSc1ccccc1C(=O)O)c1nc2ccccc2s1,x,x,x,x,-5,x
CCCC(=O)N=C1SC2CS(=O)(=O)CC2N1c1ccc(CC)cc1 (configuration not stated),x,92,97,x,6,x
O=C(CN(Cc1ccco1)C(=O)c1cc(=O)[nH]c2ccccc12)Nc1ccccc1Br,0,83,99,19,-12,100
CCCCN1CN(S(=O)(=O)c2cccs2)c2nc3ccccc3nc21,0,x,x,9,-5,x
CCN(CCNC(=O)C1CCN(Cc2nc(-c3ccc(Cl)cc3)oc2C)CC1)c1ccccc1,7,7.3*,3.9*,7,12,63
Oc1ccc(Nc2nc3ccccc3nc2Nc2ccc(O)cc2)cc1,x,2.3*,32,x,-1,4.0*
CC1(C)CC(=O)C2=C(C1)OC(N)=C(C#N)C2C1CC=CCC1 (configuration not stated),-2,42,96,-7,-13,97
Cc1sc2ncnc(Sc3nnnn3-c3ccc(Cl)cc3)c2c1C,0,1.4*,9.9*,14,-5,67
Clc1ccc(-c2csc3ncnc(NCCN4CCOCC4)c23)cc1,x,56,88,x,-5,89
Nc1c(C(=O)NC2CC2)c2nc3ccccc3nc2n1-c1ccc2c(c1)OCO2,0,59,64,-16,-13,92
COc1ccc(-n2c(SCC(=O)Nc3nccs3)nc3c(c2=O)SC(C)C3)cc1 (configuration not stated),1,84,90,11,1,101
Oc1c(Cl)cc(Cl)cc1C(C#Cc1ccccc1)N1CCOCC1 (configuration not stated),x,x,x,x,-8,x
Cn1c(CSc2nc3ccccc3n2C)nc2ccccc21,x,105,109,x,-1,112
Cc1ccc(CNC(=O)Cn2c(=O)oc3ccccc32)o1,-2,87,96,1,2,105
CC1CCCCN1c1nc(-c2ccncc2)nc2ccccc12 (configuration not stated),4,41,88,100*,5,80
O=C(Nc1ccc(-c2nc3ccccc3o2)cc1)c1cccnc1,x,83,108,x,-5,105
CCc1ccc2oc(=O)cc(CN3CCN(c4ccc(F)cc4)CC3)c2c1,11,37*,40,1,-11,26*
CCOC(=O)c1cc2oc(C(c3nnnn3C3CCCCC3)N3CCOCC3)cc2[nH]1 (configuration not stated),x,9.8*,75,7,-8,94
CC(C)Oc1ccccc1C1CC(=O)Nc2cc3c(cc21)OCO3 (configuration not stated),97*,20*,45,10,3,62
COc1ccc(-c2nsc3c(N4CCCC4)ncnc23)cc1,-2,66,91,-6,-7,94
COc1cc(OC)cc(C(=O)Nc2ccc(-c3nc4ccccc4o3)cc2)c1,-18,30*,35,12,-11,108
Nc1nnc(-c2cccnc2)s1,0,72,95,-9,6,105
COc1ccc2nc(NC(=O)c3cccc(OCc4c(C)noc4C)c3)sc2c1,70*,21*,49,45,-7,59
Cc1c(C(=O)Nc2ccc(Cl)cn2)oc2ccccc12,3,59,64,-8,-7,75
O=C1COc2ccc(C(=O)CSc3nnnn3-c3ccccc3)cc2N1,-3,103,103,-17,-4,102
COc1ccc2c(c1)c(C(=O)CNc1nc(C)cs1)c(C)n2C,4,68,87,-2,-3,90
O=C(CC1SCCNC1=O)Nc1cc(Cl)cc(Cl)c1 (configuration not stated),-4,88,88,13,-2,47*
